For one experiment, the target named is Carbonic anhydrase 1 (Homo sapiens, UniProt P00915). As to the kind of experiment: Inhibition of human recombinant carbonic anhdydrase-1 expressed in Escherichia coli pre-incubated for 6 hrs by stopped-flow CO2 hydration assay.
A further experiment addresses Carbonic anhydrase 9 (Homo sapiens, UniProt Q16790). As to the kind of experiment: Inhibition of human recombinant carbonic anhdydrase-9 expressed in Escherichia coli pre-incubated for 6 hrs by stopped-flow CO2 hydration assay.
Another experiment addresses Carbonic anhydrase 2 (Homo sapiens, UniProt P00918). As to the kind of experiment: Inhibition of human recombinant carbonic anhdydrase-2 expressed in Escherichia coli pre-incubated for 6 hrs by stopped-flow CO2 hydration assay.
Experiment [1] concerns HT-29. The experiment can be described thus: Cytotoxicity against human HT-29 cells assessed as reduction in cell viability at 100 uM incubated for 72 hrs under normoxic conditions by MTT assay. Format: functional, cell-based. Put shortly: (§1)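 HT-29 cells were grown in high-glucose DMEM with 20% FBS at 37 °C and plated at 1 × 10^4/well. After 24 h they were exposed to 0, 30, 100 or 300 μM for 16, 48 or 72 h in normoxia (20% O2, air, 5% CO2). Washed cells got 1 mg/mL MTT for 30 min at 37 °C, formazan was dissolved in DMSO and A550 read. Untreated set at 100%. Quadruplicates, ≥3 cell batches; mean ± SEM.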
In general terms: Tetrazolium assays rely on reduction of a dye to a coloured formazan, in cell work by metabolically active cells.

Experiment [2] has as its system HT-29. As to the kind of experiment: Cytotoxicity against human HT-29 cells assessed as reduction in cell viability at 100 uM incubated for 72 hrs under hypoxic conditions by MTT assay. It counts as functional, cell-based. In short, it runs like this: (§2)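 Cells were kept in high-glucose DMEM with 20% FBS at 37 °C, seeded at 1 × 10^4/well and treated 24 h later at 0–300 μM (0, 30, 100, 300) for 16, 48 or 72 h. Incubation was in a hypoxic chamber (0.1% O2, 5% CO2, residual N2). Viability was measured by MTT (1 mg/mL, 30 min, 37 °C), with DMSO-solubilized formazan read at 550 nm and expressed against untreated control = 100%. Mean ± SEM of three experiments.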

For experiment [3], the system named is HT-29. The experiment can be described thus: Cytotoxicity against human HT-29 cells assessed as reduction in cell viability at 30 to 300 uM incubated for 16 to 72 hrs under normoxic conditions by MTT assay. Format: functional, cell-based. Put shortly: as §1
The test system of experiment [4] is HT-29. The experiment can be described thus: Cytotoxicity against human HT-29 cells assessed as reduction in cell viability at 30 to 300 uM incubated for 16 to 72 hrs under hypoxic conditions by MTT assay. It counts as functional, cell-based. In short, it runs like this:
as §2

For experiment [5], the system named is HT-29. As to the kind of experiment: Cytotoxicity against human HT-29 cells assessed as cell viability at 100 uM incubated for 72 hrs under normoxic conditions by MTT assay. Format: functional. The following applies: HT-29, 72 h, read-out: Activity. Put shortly: as §1
Experiment [6] relates to HT-29. As to the kind of experiment: Cytotoxicity against human HT-29 cells assessed as cell viability at 30 uM incubated for 72 hrs under normoxic conditions by MTT assay. It counts as functional. Conditions: HT-29, 72 h, read-out: Activity. In short, it runs like this: as §1
Experiment [7] has as its system HT-29. The experiment can be described thus: Cytotoxicity against human HT-29 cells assessed as cell viability at 100 uM incubated for 48 hrs under normoxic conditions by MTT assay. The following applies: HT-29, 48 h, read-out: Activity. It counts as functional. Put shortly: as §1
The test system of experiment [8] is HT-29. The experiment can be described thus: Cytotoxicity against human HT-29 cells assessed as reduction in cell viability at 30 uM incubated for 16 hrs under normoxic conditions by MTT assay. Format: functional, cell-based. Put shortly:
as §1

The test system of experiment [9] is HT-29. The experiment can be described thus: Cytotoxicity against human HT-29 cells assessed as cell viability at 100 uM incubated for 72 hrs under hypoxic conditions by MTT assay. Format: functional. The following applies: HT-29, 72 h, read-out: Activity. Put shortly: as §2
In experiment [10] the test system is HT-29. The experiment can be described thus: Cytotoxicity against human HT-29 cells assessed as cell viability at 100 uM incubated for 16 hrs under normoxic conditions by MTT assay. Format: functional. Conditions: HT-29, 16 h, read-out: Activity. In short, it runs like this:
as §1

For experiment [11], the system named is HT-29. The experiment can be described thus: Cytotoxicity against human HT-29 cells assessed as reduction in cell viability at 300 uM incubated for 16 to 72 hrs under normoxic conditions by MTT assay. It counts as functional, cell-based. In short, it runs like this: as §1

Structures are written as SMILES. The source made the active and inactive calls. The rule behind the calls is not given here. Where only a bound is given, the exact number is not on record here.

Usually Ki stands for a dissociation constant, usually derived from enzyme kinetics or from competition with a known ligand.

Chain of Carbonic anhydrase 1 (P00915 whole entry): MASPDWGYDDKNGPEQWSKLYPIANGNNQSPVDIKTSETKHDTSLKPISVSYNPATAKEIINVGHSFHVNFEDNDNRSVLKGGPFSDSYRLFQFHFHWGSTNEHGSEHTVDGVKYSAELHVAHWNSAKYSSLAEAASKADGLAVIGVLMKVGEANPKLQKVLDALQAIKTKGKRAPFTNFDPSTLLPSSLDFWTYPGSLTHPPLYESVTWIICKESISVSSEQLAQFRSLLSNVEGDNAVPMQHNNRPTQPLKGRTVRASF

With `O=C(Nc1ccc2c(c1)C=CS(=O)(=O)O2)c1cccs1`, the Ki is > 10 µM on Carbonic anhydrase 1, 0.0295 µM on Carbonic anhydrase 9 and > 10 µM on Carbonic anhydrase 2.

As for `COc1ccc2c(c1)C=CS(=O)(=O)O2`, the Ki on Carbonic anhydrase 1 is > 10 µM; on Carbonic anhydrase 9 it was 0.0421 µM; on Carbonic anhydrase 2, > 10 µM.

Regarding `O=C(Nc1ccc2c(c1)C=CS(=O)(=O)O2)c1ccco1`, the inhibition constant (Ki) is > 10 µM on Carbonic anhydrase 1, 0.033 µM on Carbonic anhydrase 9 and > 10 µM on Carbonic anhydrase 2.

On to `O=C(Nc1ccc2c(c1)C=CS(=O)(=O)O2)c1ccccc1I`, for which the inhibition constant Ki at Carbonic anhydrase 1 was > 10 µM; at Carbonic anhydrase 9, 0.0091 µM; at Carbonic anhydrase 2, > 10 µM.

As for `O=C(Nc1ccc2c(c1)C=CS(=O)(=O)O2)c1ccccc1Br`, the result in the experiment on HT-29 [1] and in the experiment with HT-29 [2] was Active. Also, the values for the Ki at Carbonic anhydrase 1, on Carbonic anhydrase 9 and on Carbonic anhydrase 2 were > 10 µM, 0.0097 µM and > 10 µM, respectively.

For `O=C(Nc1ccc2c(c1)C=CS(=O)(=O)O2)c1ccncc1`, the Ki is > 10 µM on Carbonic anhydrase 1, 0.0077 µM on Carbonic anhydrase 9 and > 10 µM at Carbonic anhydrase 2. The outcome in the experiment on HT-29 [3] and in the experiment with HT-29 [4] was inactive.

In the case of `O=C(Nc1ccc2c(c1)C=CS(=O)(=O)O2)c1ccccc1`, the viability at 100 µM came to 40% with HT-29 [5], 60% in the experiment with HT-29 [7], 35% with HT-29 [9] and 52% in the experiment with HT-29 [10]. For the same molecule, the viability at 30 µM with HT-29 [6] was 43%. For the same molecule, the inhibition constant Ki was > 10 µM at Carbonic anhydrase 1, 0.0066 µM at Carbonic anhydrase 9 and > 10 µM on Carbonic anhydrase 2. The outcome in the experiment on HT-29 [8] was Active. Further, the outcome with HT-29 [11] was inactive.

Consider `Cc1ccc(C(=O)Nc2ccc3c(c2)C=CS(=O)(=O)O3)cc1`, for which the inhibitory constant (Ki) on Carbonic anhydrase 1 is > 10 µM; at Carbonic anhydrase 9, 0.009 µM; on Carbonic anhydrase 2, > 10 µM.

Regarding `N#Cc1ccc2c(c1)C=CS(=O)(=O)O2`, the figures for the inhibition constant (Ki) on Carbonic anhydrase 1, on Carbonic anhydrase 9 and on Carbonic anhydrase 2 were > 10 µM, 0.0338 µM and > 10 µM, respectively.

`CC(C)(C)C(=O)Nc1ccc2c(c1)C=CS(=O)(=O)O2`: the Ki on Carbonic anhydrase 1 was > 10 µM; at Carbonic anhydrase 9 it was 0.0056 µM; at Carbonic anhydrase 2, > 10 µM.

On to `O=C(Cc1ccccc1)Nc1ccc2c(c1)C=CS(=O)(=O)O2`, for which the figures for the inhibition constant (Ki) on Carbonic anhydrase 1, on Carbonic anhydrase 9 and on Carbonic anhydrase 2 were > 10 µM, 0.0813 µM and > 10 µM, respectively.

In the case of `O=C(Nc1ccc2c(c1)C=CS(=O)(=O)O2)c1cccnc1`, the Ki was > 10 µM on Carbonic anhydrase 1, 0.0105 µM on Carbonic anhydrase 9 and > 10 µM on Carbonic anhydrase 2.

Consider `CC(=O)Nc1ccc2c(c1)C=CS(=O)(=O)O2`, for which the Ki on Carbonic anhydrase 1 was > 10 µM; at Carbonic anhydrase 9, 0.0172 µM; at Carbonic anhydrase 2 it was > 10 µM.

With `C[N+](C)(C)c1ccc2c(c1)C=CS(=O)(=O)O2`, the inhibition constant (Ki) on Carbonic anhydrase 1 is > 10 µM; at Carbonic anhydrase 9, 0.0096 µM; at Carbonic anhydrase 2, > 10 µM. The outcome with HT-29 [3] and with HT-29 [4] was inactive.

These data come from ChEMBL document CHEMBL3425425, “6-Substituted sulfocoumarins are selective carbonic anhdydrase IX and XII inhibitors with significant cytotoxicity against colorectal cancer cells” (J Med Chem, 2015).
